Test results taken from ChEMBL document CHEMBL1126057, “Highly water-soluble lipophilic prodrugs of the anti-HIV nucleoside analogue 2',3'-dideoxycytidine and its 3'-fluoro derivative” (J Med Chem, 1992).
Values after ≈ are worked out from the molar mass of the structure shown. One block for each molecule: values may come before it.

Legend:
[1] = Half-life in potassium phosphate buffered saline(PBS) at 37 degree C.; format: ADME
How it was run: (§1)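 Prodrug at 5 × 10^-5 M in PBS, pH 7.4, incubated at 37 °C. A317 read at regular intervals. Pseudo-first-order rate constant taken from the slope of ln(absorbance) vs time, then converted to t1/2.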

[2] = Partition coefficient (P); settings: octanol/water
[3] = Half-life in potassium phosphate buffered saline (PBS) at 37 degree C.; format: ADME; how it was run: as §1
[4] = Half-life in 10% serum solution at 37 degree C.; format: ADME, cell-free
How it was run: (§2)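 Diisopropylamino prodrugs diluted from 10^-2 M stock into human serum, made up with buffer to 10% or 20% serum, or mixed with serum to 90% serum. Incubated at 37 °C; 50-µL aliquots withdrawn at intervals, diluted with buffer, A317 read. Half-life taken from the pseudo-first-order rate constant, i.e. the slope of ln(absorbance) vs time.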

[5] = Half-life in 1N HCl at 37 degree C.; format: ADME
How it was run: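 Diisopropylamino prodrugs at 5 × 10^-5 M in 1 N HCl at 37 °C. Absorbance at 317 nm recorded at regular intervals. ln(absorbance) vs time plotted; slope gives the pseudo-first-order hydrolysis rate constant, from which t1/2 was calculated.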

[6] = Half-life in potassium phosphate buffered saline (PBS) at 37 degree C(0% serum solution).; format: ADME; how it was run: as §1
[7] = Half-life in 20% serum solution at 37 degree C.; format: ADME, cell-free; how it was run: as §2
[8] = Half-life in 90% serum solution at 37 degree C.; format: ADME, cell-free; how it was run: as §2
[9] = Water solubility of the compound.; format: ADME; settings: read-out: S
How it was run: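 Solubility in double-distilled water at room temperature, in mg/mL.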

[10] = pKa value of the compound.; format: physicochemical
How it was run: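 pKa determined by UV spectroscopy at room temperature.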

[11] = tested on: CCRF-CEM; experiment: The compound was tested for the antiviral activity against HIV from CEM-IW human lymphocyte,; format: functional; settings: read-out: ED50 (the source's name)
How it was run: (§3)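 CEM-IW human lymphocytes in culture; reduction of HIV cytopathic effect. Value is the concentration (µM) producing 50% antiviral effect.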

[12] = tested on: CCRF-CEM; experiment: The compound was tested for the cytotoxicity against HIV from CEM-IW human lymphocyte; format: functional, cell-based
How it was run: (§4)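 Cytotoxicity in the same cell cultures as the antiviral assays, measured as 50% growth inhibition by tetrazolium dye assay. Value is the concentration (µM) producing 50% cytotoxicity.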

[13] = The compound was tested for the antiviral activity against Rauscher murine leukemia virus; format: functional; settings: Mus musculus; read-out: ED50 (the source's name)
How it was run: (§5)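 UV-XC plaque reduction assay for Rauscher murine leukemia virus in SC-1 cells in culture, in vitro. Value is the concentration (µM) producing 50% antiviral effect.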

[14] = The compound was tested for the cytotoxicity against Rauscher murine leukemia virus; format: functional, Mus musculus; how it was run: as §4
[15] = The compound was tested for the antiviral activity against Rauscher murine leukemia virus in SC-1 cells; format: functional; settings: Mus musculus, read-out: ED50 (the source's name); how it was run: as §5
[16] = tested on: CCRF-CEM; experiment: The compound was tested for the antiviral activity against HIV from CEM-IW human lymphocyte; format: functional; settings: read-out: ED50 (the source's name); how it was run: as §3
[17] = The compound was tested for the cytotoxicity in SC-1 cells; settings: Mus musculus

half-life [1]: 2.57 h | P [2]: -0.162
SMILES: O=c1nc(/N=C\N2CCCC2)ccn1C1CC(F)C(CO)O1 (stereo unspecified)

half-life [3]: 3.8 h | P [2]: -0.951
SMILES: CN(C)/C=N\c1ccn(C2CCC(CO)O2)c(=O)n1 (stereo unspecified)

half-life [4]: 47.3 h | half-life [5]: 3.9 h | half-life [6]: 47.5 h | half-life [7]: 51.2 h | half-life [8]: 65.6 h | solubility [9]: > 300 mg/mL | pKa [10]: 5.28 | EC50 [11]: 0.065 µM | EC50 [13]: 20.6 µM | P [2]: 0.724
SMILES: CC(C)N(/C=N\c1ccn(C2CCC(CO)O2)c(=O)n1)C(C)C (stereo unspecified)
IC50 [12]: > 200 µM | IC50 [14]: > 1000 µM

half-life [1]: 15.6 h
SMILES: CCCN(/C=N\c1ccn(C2CC(F)C(CO)O2)c(=O)n1)CCC (stereo unspecified)

half-life [1]: 8.67 h | P [2]: -0.059
SMILES: CCN(/C=N\c1ccn(C2CCC(CO)O2)c(=O)n1)CC (stereo unspecified)

half-life [1]: 3.92 h | P [2]: -0.967
SMILES: O=c1nc(/N=C\N2CCOCC2)ccn1C1CCC(CO)O1 (stereo unspecified)

solubility [9]: 15 mg/mL (≈ 65.4 mM) | pKa [10]: 4.22 | EC50 [11]: 0.16 µM | EC50 [13]: 158 µM | P [2]: -0.893
SMILES: Nc1ccn(C2CC(F)C(CO)O2)c(=O)n1 (stereo unspecified)
IC50 [12]: > 3200 µM | IC50 [14]: > 1000 µM

solubility [9]: 78 mg/mL (≈ 369 mM) | pKa [10]: 4.42 | EC50 [13]: 2.2 µM
SMILES: Nc1ccn([C@H]2CC[C@@H](CO)O2)c(=O)n1 [ZALCITABINE]
IC50 [14]: > 1000 µM

half-life [1]: 2.13 h | P [2]: -0.467
SMILES: O=c1nc(/N=C\N2CCCC2)ccn1C1CCC(CO)O1 (stereo unspecified)

half-life [1]: 3.74 h | P [2]: -0.676
SMILES: O=c1nc(/N=C\N2CCOCC2)ccn1C1CC(F)C(CO)O1 (stereo unspecified)

half-life [1]: 13.1 h | P [2]: 0.948
SMILES: CCCN(/C=N\c1ccn(C2CCC(CO)O2)c(=O)n1)CCC (stereo unspecified)

half-life [1]: 4.66 h | EC50 [15]: 214 µM | EC50 [16]: 0.23 µM | P [2]: -0.64
SMILES: CN(C)/C=N\c1ccn(C2CC(F)C(CO)O2)c(=O)n1 (stereo unspecified)
IC50 [12]: > 200 µM | IC50 [17]: > 1000 µM

half-life [4]: 52.4 h | half-life [5]: 5.8 h | half-life [1]: 52.1 h | half-life [7]: 56.5 h | half-life [8]: 86.7 h | solubility [9]: 25 mg/mL (≈ 73.4 mM) | pKa [10]: 5.13 | EC50 [11]: 0.675 µM | EC50 [15]: 518 µM
SMILES: CC(C)N(/C=N\c1ccn(C2CC(F)C(CO)O2)c(=O)n1)C(C)C (stereo unspecified)
IC50 [12]: > 200 µM | IC50 [17]: > 1000 µM

half-life [1]: 10.2 h | P [2]: 0.227
SMILES: CCN(/C=N\c1ccn(C2CC(F)C(CO)O2)c(=O)n1)CC (stereo unspecified)

half-life [1]: 6.3 h | P [2]: 0.358
SMILES: O=c1nc(/N=C\N2CCCCC2)ccn1C1CC(F)C(CO)O1 (stereo unspecified)

half-life [1]: 6.4 h | P [2]: 0.057
SMILES: O=c1nc(/N=C\N2CCCCC2)ccn1C1CCC(CO)O1 (stereo unspecified)
